Laboratory results as given in ChEMBL document CHEMBL4177546, “Development of a Selective Inhibitor of Protein Arginine Deiminase 2” (J Med Chem, 2017).

Experiments:
Homo sapiens [1] = species: Homo sapiens; assay: Selectivity ratio of Kinact/Ki for recombinant human PAD2 expressed in Escherichia coli BL21(DE3)pLysS cells to Kinact/Ki for recombinant full length N-terminal GST-tagged human PAD4 expressed in Escherichia coli Rosetta cells
Outline: (§1)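 Enzyme at 2.0 μM (PAD1, PAD2, PAD4) or 5.0 μM (PAD3) incubated at 37 °C with various inhibitor concentrations in 50 mM HEPES, 10 mM CaCl₂, 2 mM DTT, pH 7.6. Timed aliquots moved into substrate mix: 10 mM BAEE, or 10 mM BAA for PAD3. […] Selectivity ratios taken from these values.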

[2] = molecular target: T1, Protein-arginine deiminase type-2 (Homo sapiens, UniProt Q9Y2J8); assay: Binding affinity to human PAD2 expressed in HEK293T cells assessed as protein occupancy at 25 uM preincubated for 15 mins followed by ionomycin addition measured after 1 hr in presence of CaCl2 by RIBFA probe based SDS-PAGE analysis relative to control; format: cell-based
Outline: (§2)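 Adherent HEK293T/PAD2 cells at 80–90% confluence in HBS with 2 mM CaCl₂ at 37 °C. Inhibitor (in DMSO) added for 15 min, then ionomycin (0.5 μM final) for 1 h. Cells washed and lysed in 1% Triton X-100. Lysate (2 μg/μL) labelled with RIBFA probe (2 μM) plus 2 mM CaCl₂ for 1 h at 37 °C. Gel resolved and fluorescence scanned (~546/579 nm). PAD2 occupancy expressed relative to DMSO control.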

[3] = molecular target: T1, Protein-arginine deiminase type-2; assay: Binding affinity to human PAD2 expressed in HEK293T cells assessed as decrease in histone H3 citrulination incubated for 3 hrs in presence of ionomycin/CaCl2 by SDS-PAGE analysis; format: cell-based
Outline: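 HEK293T stably overexpressing human PAD2, 4 × 10⁵ cells in HBS, given ionomycin (10 μM), CaCl₂ (1 mM) and varying inhibitor concentrations (1% DMSO) for 3 h. Lysed with 1% Triton X-100 and sonicated at 0 °C. 1 μg protein run on SDS-PAGE, western blotted with antibodies to histone H3 and to citrullinated H3 (Cit 2,8,17), and imaged on Licor. EC50 taken from CitH3 intensity.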

[4] = Safety index, ratio of compound EC50 to BB-Cl-amide EC50 for cytotoxicity against HEK293T cells; format: cell-based, HEK-293T; details: human, read-out: Ratio EC50
[5] = molecular target: T1, Protein-arginine deiminase type-2; assay: Binding affinity to human PAD2 expressed in HEK293T cells assessed as protein occupancy preincubated for 15 mins followed by ionomycin addition measured after 1 hr in presence of CaCl2 by RIBFA probe based SDS-PAGE analysis; format: cell-based
Outline: as §2, with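 “°C.” for “°C. Gel resolved and fluorescence scanned (~546/579 nm).”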

Homo sapiens [6] = species: Homo sapiens; assay: Selectivity ratio of Kinact/Ki for recombinant His6-tagged PAD1 (unknown origin) to Kinact/Ki for recombinant His6-tagged PAD3 (unknown origin); outline: as §1
Homo sapiens [7] = species: Homo sapiens; assay: Selectivity ratio of Kinact/Ki for recombinant full length N-terminal GST-tagged human PAD4 expressed in Escherichia coli Rosetta to Kinact/Ki for recombinant His6-tagged PAD3 (unknown origin); outline: as §1
Homo sapiens [8] = species: Homo sapiens; assay: Selectivity ratio of Kinact/Ki for recombinant human PAD2 expressed in Escherichia coli BL21(DE3)pLysS cells to Kinact/Ki for recombinant His6-tagged PAD1 (unknown origin); outline: as §1
Homo sapiens [9] = species: Homo sapiens; assay: Selectivity ratio of Kinact/Ki for recombinant human PAD2 expressed in Escherichia coli BL21(DE3)pLysS to Kinact/Ki for recombinant His6-tagged PAD3 (unknown origin); outline: as §1
Homo sapiens [10] = species: Homo sapiens; assay: Selectivity ratio of Kinact/Ki for recombinant His6-tagged PAD1 (unknown origin) to Kinact/Ki for recombinant full length N-terminal GST-tagged human PAD4 expressed in Escherichia coli Rosetta cells; outline: as §1
Homo sapiens [11] = species: Homo sapiens; assay: Selectivity ratio of Kinact/Ki for recombinant His6-tagged PAD3 (unknown origin) to Kinact/Ki for recombinant full length N-terminal GST-tagged human PAD4 expressed in Escherichia coli Rosetta cells; outline: as §1
Homo sapiens [12] = species: Homo sapiens; assay: Selectivity ratio of Kinact/Ki for recombinant full length N-terminal GST-tagged human PAD4 expressed in Escherichia coli Rosetta cells to Kinact/Ki for recombinant human PAD2 expressed in Escherichia coli BL21(DE3)pLysS cells; outline: as §1
Homo sapiens [13] = species: Homo sapiens; assay: Selectivity ratio of Kinact/Ki for recombinant His6-tagged PAD1 (unknown origin) to Kinact/Ki for recombinant human PAD2 expressed in Escherichia coli BL21(DE3)pLysS cells; outline: as §1
Homo sapiens [14] = species: Homo sapiens; assay: Selectivity ratio of Kinact/Ki for recombinant His6-tagged PAD3 (unknown origin) to Kinact/Ki for recombinant human PAD2 expressed in Escherichia coli BL21(DE3)pLysS cells; outline: as §1
[15] = molecular target: Protein-arginine deiminase type-4 (Homo sapiens) (UniProt Q9UM07); assay: Ratio of Kinact to Ki for recombinant full length N-terminal GST-tagged human PAD4 expressed in Escherichia coli Rosetta cells preincubated for 10 mins followed by BAEE substrate addition measured after 15 mins by COLDER assay
Outline: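 Enzyme at 2.0 μM (PAD1, PAD2, PAD4) or 5.0 μM (PAD3) incubated at 37 °C with various inhibitor concentrations in 50 mM HEPES, 10 mM CaCl₂, 2 mM DTT, pH 7.6. Timed aliquots moved into substrate mix: 10 mM BAEE, or 10 mM BAA for PAD3. Selectivity ratios taken from these values.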

T1 sequence (Q9Y2J8 whole entry): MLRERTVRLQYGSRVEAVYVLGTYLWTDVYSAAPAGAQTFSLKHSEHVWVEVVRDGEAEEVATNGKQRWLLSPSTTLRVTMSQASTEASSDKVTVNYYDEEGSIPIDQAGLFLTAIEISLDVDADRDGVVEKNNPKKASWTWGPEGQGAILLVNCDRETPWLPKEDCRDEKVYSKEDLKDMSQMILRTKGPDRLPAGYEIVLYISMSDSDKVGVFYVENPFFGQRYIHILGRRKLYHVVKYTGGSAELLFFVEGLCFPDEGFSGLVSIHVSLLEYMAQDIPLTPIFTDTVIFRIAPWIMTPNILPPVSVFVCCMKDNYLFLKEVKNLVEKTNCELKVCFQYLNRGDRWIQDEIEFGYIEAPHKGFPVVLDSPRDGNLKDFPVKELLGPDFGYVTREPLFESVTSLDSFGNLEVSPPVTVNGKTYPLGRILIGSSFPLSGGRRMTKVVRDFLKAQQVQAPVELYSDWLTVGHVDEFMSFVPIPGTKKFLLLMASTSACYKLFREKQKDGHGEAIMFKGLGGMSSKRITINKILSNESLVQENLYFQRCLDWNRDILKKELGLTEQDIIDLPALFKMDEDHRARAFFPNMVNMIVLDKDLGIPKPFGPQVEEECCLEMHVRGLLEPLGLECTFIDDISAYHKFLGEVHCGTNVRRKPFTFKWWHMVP
Protein-arginine deiminase type-4 (Homo sapiens), sequence (Q9UM07 whole entry): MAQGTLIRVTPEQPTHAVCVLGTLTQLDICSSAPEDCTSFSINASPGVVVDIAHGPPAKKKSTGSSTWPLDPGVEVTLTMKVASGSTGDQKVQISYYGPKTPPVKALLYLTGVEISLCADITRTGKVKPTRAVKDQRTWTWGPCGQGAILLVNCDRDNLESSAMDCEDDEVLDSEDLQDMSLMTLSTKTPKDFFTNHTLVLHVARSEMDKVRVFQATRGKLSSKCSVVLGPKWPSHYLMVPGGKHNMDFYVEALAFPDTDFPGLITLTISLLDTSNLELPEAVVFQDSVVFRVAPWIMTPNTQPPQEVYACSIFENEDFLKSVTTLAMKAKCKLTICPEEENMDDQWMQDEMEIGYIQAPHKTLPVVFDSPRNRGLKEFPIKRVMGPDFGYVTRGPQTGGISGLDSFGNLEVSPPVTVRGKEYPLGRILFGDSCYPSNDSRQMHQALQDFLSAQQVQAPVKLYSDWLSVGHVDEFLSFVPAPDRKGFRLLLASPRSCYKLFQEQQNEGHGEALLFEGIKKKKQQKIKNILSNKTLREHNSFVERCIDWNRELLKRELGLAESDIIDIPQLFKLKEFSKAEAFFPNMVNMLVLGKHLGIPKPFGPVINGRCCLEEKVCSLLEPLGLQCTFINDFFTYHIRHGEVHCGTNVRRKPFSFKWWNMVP

SMILES	Activity [2]	EC50 [3]	EC50 [5]	Selectivity ratio (Homo sapiens [6])	Selectivity ratio (Homo sapiens [7])	Selectivity ratio (Homo sapiens [9])	Selectivity ratio (Homo sapiens [1])	selectivity ratio [4]	Selectivity ratio (Homo sapiens [8])	Selectivity ratio (Homo sapiens [10])	Selectivity ratio (Homo sapiens [11])	further results
CCN1Cc2cccc(C(=O)N[C@@H](CCCNC(=N)CF)c3nc4ccccc4n3CC)c2C1=O							33		2	19	1	
N=C(CCl)NCCC[C@H](NC(=O)c1ccccc1C(=O)O)c1nc2ccccc2[nH]1												Selectivity ratio (Homo sapiens [12]): 9; Selectivity ratio (Homo sapiens [13]): 8.3; Selectivity ratio (Homo sapiens [14]): 6.2
CCn1c([C@H](CCCNC(=N)CF)NC(=O)c2cccc3c2C(=O)NC3)nc2ccccc21				37	1.7	56	33		2			
CCN1Cc2cccc(C(=O)N[C@@H](CCCNC(=N)CF)c3nc4ccccc4[nH]3)c2C1=O												Selectivity ratio (Homo sapiens [12]): 1; Selectivity ratio (Homo sapiens [13]): 3.4; Selectivity ratio (Homo sapiens [14]): 1
N=C(CF)NCCC[C@H](NC(=O)c1ccc(-c2ccccc2)cc1)c1nc2ccccc2[nH]1			20.6 µM									Ratio [15]: 3750 M⁻¹ min⁻¹
N=C(CF)NCCC[C@H](NC(=O)c1ccccc1C(=O)O)c1nc2ccccc2[nH]1												Selectivity ratio (Homo sapiens [12]): 16; Selectivity ratio (Homo sapiens [13]): 11; Selectivity ratio (Homo sapiens [14]): 4.3
COc1ccc2c(c1)nc([C@H](CCCNC(=N)CF)NC(=O)c1cccc3c1C(=O)NC3)n2C	> 60%	2.1 µM	5.9 µM	121	1.2	114		> 30				

Further lines, with some results ahead:

Activity [2]	EC50 [3]	EC50 [5]	Selectivity ratio (Homo sapiens [6])	Selectivity ratio (Homo sapiens [7])	Selectivity ratio (Homo sapiens [9])	SMILES	Selectivity ratio (Homo sapiens [1])	selectivity ratio [4]	Selectivity ratio (Homo sapiens [8])	Selectivity ratio (Homo sapiens [10])	Selectivity ratio (Homo sapiens [11])	further results
> 60%	0.4 µM	9.5 µM	29	3.2	47	COc1cccc2c1nc([C@H](CCCNC(=N)CF)NC(=O)c1cccc3c1C(=O)NC3)n2C	15	> 30	1.6			
> 60%	2.7 µM	8.3 µM			79	CCOc1cccc2c1nc([C@H](CCCNC(=N)CF)NC(=O)c1cccc3c1C(=O)NC3)n2C	95	> 30		65	1.2	
< 37%					85	CCN1Cc2cccc(C(=O)N[C@@H](CCCNC(=N)CF)c3nc4c(OC)cccc4n3C)c2C1=O	85		5	16	1	
> 60%	2.4 µM	7.6 µM				CCn1c([C@H](CCCNC(=N)CF)NC(=O)c2cccc3c2C(=O)NC3)nc2c(OC)cccc21	32	> 30		38	1	
< 37%			38	3.8	77	COc1cccc2c1nc([C@H](CCCNC(=N)CF)NC(=O)c1cccc3c1C(=O)N(C1CC1)C3)n2C						
